Assay [1] deals with HEK293 cells. The assay can be described thus: Fluo4 [Ca2+]i assay in parental HEK293 cells. The settings on record: 300 µM. In kind it is cell-based. In outline:
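Wild-type HEK293 cells in DMEM (4.5 mg/ml glucose, 10% heat-inactivated FBS, penicillin/streptomycin), plated on polyornithine-treated wells for 14–18 hrs. Loaded with Fluo4-AM (2 µM, 60 min, 37°C) in ECS with 2 mM probenecid, then washed. Test compound was given robotically at 300 µM final. Fluorescence was read on a plate reader at ex 494/em 525 nm, 0.67 Hz, 20–25°C.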

For assay [2], the target named is rat TRPA1 (Rattus norvegicus, UniProt Q6RI86). Briefly: Two-electrode voltage clamp of Xenopus oocytes expressing rat TRPA1. In kind it is cell-based. The following applies: for effect on current in TRPA1-expressing oocytes: 300 µM; for interaction with AITC, CA, or cold on channel activation: 30 µM fenamate with 3 µM AITC or CA, or 14°C; for EC50: nominally Ca2+-free bath; for current evoked by agonist alone, % of that evoked by 30 µM FFA: 3 µM agonist alone. A general note: In two-electrode clamp one electrode senses voltage and the other passes current.
rat TRPA1, sequence (Q6RI86 whole entry): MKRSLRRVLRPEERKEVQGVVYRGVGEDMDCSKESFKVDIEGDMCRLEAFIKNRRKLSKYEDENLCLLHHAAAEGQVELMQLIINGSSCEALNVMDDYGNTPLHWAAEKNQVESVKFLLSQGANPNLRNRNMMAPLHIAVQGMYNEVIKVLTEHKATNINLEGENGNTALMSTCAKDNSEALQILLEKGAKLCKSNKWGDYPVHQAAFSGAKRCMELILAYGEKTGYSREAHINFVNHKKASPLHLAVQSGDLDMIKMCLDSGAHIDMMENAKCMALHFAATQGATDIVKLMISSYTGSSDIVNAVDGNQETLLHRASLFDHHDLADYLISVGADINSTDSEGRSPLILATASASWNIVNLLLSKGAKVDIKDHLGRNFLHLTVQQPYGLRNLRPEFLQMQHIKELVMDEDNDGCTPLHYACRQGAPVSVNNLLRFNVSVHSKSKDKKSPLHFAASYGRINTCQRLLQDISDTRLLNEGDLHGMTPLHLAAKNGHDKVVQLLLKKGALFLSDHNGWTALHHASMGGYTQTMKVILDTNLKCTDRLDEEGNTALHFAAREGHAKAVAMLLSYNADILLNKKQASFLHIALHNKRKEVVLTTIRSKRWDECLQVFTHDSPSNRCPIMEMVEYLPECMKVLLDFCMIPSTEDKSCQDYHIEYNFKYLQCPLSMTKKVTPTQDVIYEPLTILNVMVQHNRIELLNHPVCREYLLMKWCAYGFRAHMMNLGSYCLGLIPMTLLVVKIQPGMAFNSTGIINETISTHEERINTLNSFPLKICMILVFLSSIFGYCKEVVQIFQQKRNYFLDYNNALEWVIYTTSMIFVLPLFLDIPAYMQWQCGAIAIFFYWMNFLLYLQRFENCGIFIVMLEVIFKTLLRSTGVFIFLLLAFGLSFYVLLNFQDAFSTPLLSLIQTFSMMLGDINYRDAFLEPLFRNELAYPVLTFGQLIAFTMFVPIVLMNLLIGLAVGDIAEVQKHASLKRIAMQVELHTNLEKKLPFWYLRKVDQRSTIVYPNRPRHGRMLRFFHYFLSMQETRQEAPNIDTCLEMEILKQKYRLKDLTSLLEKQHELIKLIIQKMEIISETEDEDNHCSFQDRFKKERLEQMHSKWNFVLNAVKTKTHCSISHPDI

In assay [3] the target is T1, human TRPA1 endogenously expressed in WI-38 fibroblasts (Homo sapiens, UniProt O75762). Briefly: Fluo4 [Ca2+]i assay in WI-38 fibroblasts. In kind it is cell-based. The following applies: for agonist effect on Fluo4 fluorescence ([Ca2+]i) in WI-38 cells: 300 µM; for antagonist effect on the response induced by FFA or AITC: 100 µM added 2 min before the agonist, data not shown; for effect of antagonist on response to AITC / effect of antagonist preincubation on response to FFA: antagonist 20 µM; for effect of antagonist on response to AITC: AITC 33 µM; for effect of antagonist preincubation on response to FFA: FFA 33 µM.
T1 sequence (O75762 whole entry): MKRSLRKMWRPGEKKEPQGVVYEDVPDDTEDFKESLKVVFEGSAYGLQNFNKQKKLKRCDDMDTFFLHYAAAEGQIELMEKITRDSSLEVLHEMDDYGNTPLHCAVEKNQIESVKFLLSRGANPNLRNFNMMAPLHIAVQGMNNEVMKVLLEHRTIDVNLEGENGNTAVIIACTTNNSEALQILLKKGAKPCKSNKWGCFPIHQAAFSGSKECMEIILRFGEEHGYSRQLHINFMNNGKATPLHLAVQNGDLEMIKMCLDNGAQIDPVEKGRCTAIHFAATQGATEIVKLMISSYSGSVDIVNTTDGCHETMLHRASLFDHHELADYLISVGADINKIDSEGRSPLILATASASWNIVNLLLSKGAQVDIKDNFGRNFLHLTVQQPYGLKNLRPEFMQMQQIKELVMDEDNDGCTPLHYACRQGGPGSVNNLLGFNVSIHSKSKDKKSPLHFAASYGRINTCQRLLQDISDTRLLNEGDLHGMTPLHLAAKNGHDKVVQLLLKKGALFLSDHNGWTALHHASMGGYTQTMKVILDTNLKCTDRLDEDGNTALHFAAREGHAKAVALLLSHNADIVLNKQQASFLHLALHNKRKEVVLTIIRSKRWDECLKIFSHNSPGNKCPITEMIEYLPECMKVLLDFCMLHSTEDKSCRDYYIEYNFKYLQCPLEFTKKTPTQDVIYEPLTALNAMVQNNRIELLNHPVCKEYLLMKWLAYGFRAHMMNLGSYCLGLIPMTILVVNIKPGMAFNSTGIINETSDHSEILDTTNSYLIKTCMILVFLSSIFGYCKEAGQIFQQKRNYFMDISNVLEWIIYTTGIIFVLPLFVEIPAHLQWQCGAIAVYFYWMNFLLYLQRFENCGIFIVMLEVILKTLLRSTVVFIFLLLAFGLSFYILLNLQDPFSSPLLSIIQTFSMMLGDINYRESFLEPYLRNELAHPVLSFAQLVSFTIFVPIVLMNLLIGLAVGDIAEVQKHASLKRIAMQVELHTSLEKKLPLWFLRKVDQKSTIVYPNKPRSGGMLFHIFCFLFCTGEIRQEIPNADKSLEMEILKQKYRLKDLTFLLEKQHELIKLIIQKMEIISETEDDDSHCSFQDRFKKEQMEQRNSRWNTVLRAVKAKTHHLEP

Assay [4] deals with human TRPA1 Cys621Ser, Cys641Ser and Cys665Ser triple mutant (Homo sapiens, UniProt O75762, C621S/C641S/C665S). Briefly: Currents of human TRPA1 triple cysteine mutant. In kind it is cell-based. The following applies: HH, unpublished results.
human TRPA1 Cys621Ser, Cys641Ser and Cys665Ser triple mutant, sequence (O75762 whole entry C621S/C641S/C665S): as the sequence (O75762 whole entry) above, with C621S, C641S, C665S counted along it
Assay [5] deals with TRPA1 channels heterologously expressed in mammalian cells and Xenopus oocytes. The following applies: read-out: EC50 reported in the literature; as low as; cited from earlier work.
Assay [6] addresses human TRPA1 (Homo sapiens, UniProt O75762). The assay can be described thus: Fluo4 [Ca2+]i assay in HEK-A1 cells. In kind it is cell-based. The settings on record: for nH (Hill coefficient): HEK-A1 cells.
Assay [7] has as its target T1, human TRPA1 endogenously expressed in WI-38 fibroblasts. Briefly: Whole-cell recordings of WI-38 cells. In kind it is cell-based. The settings on record: ruthenium red 30 µM in the bath. In outline: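 WI-38 cells grown in MEM with 10% heat-inactivated FBS and penicillin/streptomycin at 37°C, 5% CO₂. Cells were detached with 0.05% trypsin plus 0.53 mM EDTA in Ca²⁺/Mg²⁺-free HBSS for 5–10 min, held at 37°C, then settled on polyornithine-coated coverslips for 3–5 min before perfusion. Whole-cell voltage clamp was sampled at 5 kHz, with 100 ms ramps from −100 to +100 mV (holding −60 mV) applied every 0.5 s.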

Here are results for 19 compounds from PMC2828537 (Pflugers Archiv : European journal of physiology, 2009).

Structures are written as SMILES. Counter-ions that a name gives are not always drawn. Marks after values point to notes of the source that are not given here.

human TRPA1, sequence (O75762 whole entry, the tested form may be a part): as the sequence (O75762 whole entry) above

`CC(C(=O)O)c1cccc(C(=O)c2ccccc2)c1` (stereo not drawn) [ketoprofen, Ketoprofen]: in assay [1], the “effect on Fluo4 fluorescence in HEK293 cells” value (shortened to “effect … in HEK293 cells”) was “little effect”. Besides, in assay [2], the “effect on current in TRPA1-expressing oocytes” value (shortened to “effect on current”) was “very weak activator”. For the same compound, in assay [3], the 50% effective concentration (EC50) is over 500 µM and the “agonist effect on Fluo4 fluorescence ([Ca2+]i) in WI-38 cells” value (“agonist effect on Fluo4 fluorescence” below) was “increased the Fluo4 fluorescence”.

For the compound `NCCOB(c1ccccc1)c1ccccc1` [2APB, 2-aminoethoxydiphenyl borate], the “concentration-response curve in triple cysteine mutant” value in assay [4] is on record as “right-shifted”.

Take `CC1CCC(C(C)C)C(O)C1` (stereo not drawn) [menthol]: in assay [4], the “concentration-response curve in triple cysteine mutant” value is reported as “right-shifted”.

With `O=C(O)c1cccnc1Nc1cccc(C(F)(F)F)c1` [NFA, niflumic acid], the “effect … in HEK293 cells” value in assay [1] was “little effect”. In addition, in assay [2], the threshold of activation is 10 to 30 µM and the “interaction with AITC, CA, or cold on channel activation” value is given as “positive synergistic effects”. For the same compound, in assay [2] (+100 mV), the “Hill co-efficient at +100 mV” value came to 2.6 ± 0.3. This compound also came in with an EC50 in assay [2] (EC50 for current activation at +100 mV, +100 mV) of 240 ± 12 µM. In assay [2] (EC50 for current activation at −100 mV, −100 mV), this compound had a concentration giving a half-maximal response (EC50) of 540 ± 27 µM. The “Hill co-efficient at −100 mV” value in assay [2] (−100 mV) is listed as 2.1 ± 0.2. For the same compound, in assay [3], the concentration giving a half-maximal response (EC50) came to 28 ± 3 µM and the “agonist effect on Fluo4 fluorescence” value is “increased the Fluo4 fluorescence”. Besides, in assay [3] (WI-38 cells), the “nH (Hill coefficient)” value is 1.4 ± 0.2.

As to `O=C/C=C/c1ccccc1` [CA, cinnamaldehyde], the results for the “current evoked by agonist alone, % of that evoked by 30 µM FFA” value in assay [2] (+100 mV) and in assay [2] (−100 mV) were 44 ± 16% and 45 ± 8%, respectively. Besides, the results for the EC50 in assay [3] and in assay [5] were 400 ± 41 µM and 6.5 µM, respectively. Also, the “agonist effect on Fluo4 fluorescence” value in assay [3] was “rapid fluorescence increase”. Besides, the “nH (Hill coefficient)” value in assay [3] (WI-38 cells) was found to be 0.9 ± 0.1.

Consider `O=C(c1ccccc1)c1ccc2n1CCC2C(=O)O` (stereo not drawn) [ketorolac, ketorolac tromethamine salt], for which the “effect on current” value in assay [2] was “did not have an effect”. Also, in assay [3], the “antagonist effect on the response induced by FFA or AITC” value was “do not act as antagonists” and the “agonist effect on Fluo4 fluorescence” value is on record as “fail to activate”.

For the compound `CC(C)c1ccc(NC(=O)Cn2cnc3c2c(=O)n(C)c(=O)n3C)cc1` [HC-030031], in assay [3], the “effect of antagonist on response to AITC” value is given as “blocked” and the “effect of antagonist preincubation on response to FFA” value is reported as “inhibited”.

Regarding `CC(=C\c1ccc(Cl)cc1)/C(C)=N/O` [AP-18], in assay [3], the “effect of antagonist on response to AITC” value is “blocked” and the “effect of antagonist preincubation on response to FFA” value is listed as “inhibited”.

On to `O=C(O)Cc1ccccc1Nc1c(Cl)cccc1Cl` [diclofenac, Diclofenac sodium salt], for which the “effect … in HEK293 cells” value in assay [1] is reported as “little effect”. Moreover, in assay [2], the “effect on current” value is given as “caused current increases”. Besides, the “agonist effect on Fluo4 fluorescence” value in assay [3] was “increased the Fluo4 fluorescence”. In addition, the “nH (Hill coefficient)” value in assay [3] (WI-38 cells) turned out to be 1.3 ± 0.2.

Consider `CC(C(=O)O)c1ccc(-c2ccccc2)c(F)c1` (racemic) [flurbiprofen, (±)-flurbiprofen], for which the “effect … in HEK293 cells” value in assay [1] is listed as “little effect”. Moreover, the “effect on current” value in assay [2] is reported as “caused current increases”. The concentration for a half-maximal effect (EC50) in assay [3] stood at 342 ± 6 µM; in assay [6], 310 ± 66 µM. For the same compound, in assay [3], the “agonist effect on Fluo4 fluorescence” value is given as “increased the Fluo4 fluorescence”. The “nH (Hill coefficient)” value in assay [3] (WI-38 cells) came to 1.5 ± 0.1; in assay [6], 2.0 ± 0.3.

On to `CC(=O)Oc1ccccc1C(=O)O` [acetylsalicylic acid, Acetylsalicylic acid], for which the “agonist effect on Fluo4 fluorescence” value in assay [3] is “did not act as agonists”.

On to `CC(C)Cc1ccc([C@H](C)C(=O)O)cc1` [ibuprofen, (S)-(+)-ibuprofen], for which, in assay [3], the “agonist effect on Fluo4 fluorescence” value is reported as “did not act as agonists”.

Turning to `C=CC=O` [acrolein], in assay [3], the “agonist effect on Fluo4 fluorescence” value is “rapid fluorescence increase”. The “nH (Hill coefficient)” value in assay [3] (WI-38 cells) turned out to be 1.0 ± 0.1. Further, the 50% effective concentration (EC50) in assay [5] is 0.8 µM.

Consider `C=CCN=C=S` [AITC, allyl isothiocyanate], for which the “current evoked by agonist alone, % of that evoked by 30 µM FFA” value in assay [2] (+100 mV) is listed as 45 ± 14%; in assay [2] (−100 mV), 51 ± 10%. In addition, the “agonist effect on Fluo4 fluorescence” value in assay [3] is “rapid fluorescence increase”. Further, the results for the “nH (Hill coefficient)” value in assay [3] (WI-38 cells) and in assay [6] were 1.0 ± 0.1 and 0.8 ± 0.1, respectively. In addition, in assay [5], the half-maximal effective concentration (EC50) was 5 µM.

With `COC(=O)C1=C(C)NC(C)=C(C(=O)OC)C1c1ccccc1[N+](=O)[O-]` [nifedipine], the half-maximal effective concentration (EC50) in assay [3] was 157 ± 8 µM; in assay [5], 0.4 µM; in assay [6], 140 ± 23 µM. For the same compound, the “agonist effect on Fluo4 fluorescence” value in assay [3] is “rapid fluorescence increase”. For the same compound, the “nH (Hill coefficient)” value in assay [3] (WI-38 cells) worked out at 1.1 ± 0.1; in assay [6], 1.0 ± 0.1.

In the case of `N.N.N.N.N.N.N.N.N.N.N.N.N.N.[Cl-].[Cl-].[Cl-].[Cl-].[Cl-].[Cl-].[O-2].[O-2].[Ru+3].[Ru+3].[Ru+4]` [ruthenium red], in assay [7], the “effect on FFA-induced whole-cell currents” value is “completely abolished”. Moreover, the “effect of antagonist on response to AITC” value in assay [3] was “blocked”. In addition, the 50% inhibitory concentration (IC50) in assay [3] (read-out: IC50 for inhibition of the response to FFA, curve not shown) is 2.1 µM.

Consider `Cc1cccc(Nc2ccccc2C(=O)O)c1C` [MFA, mefenamic acid], for which the “effect … in HEK293 cells” value in assay [1] is recorded as “little effect”. For the same compound, the “interaction with AITC, CA, or cold on channel activation” value in assay [2] is on record as “positive synergistic effects”. Also, the “agonist effect on Fluo4 fluorescence” value in assay [3] is reported as “increased the Fluo4 fluorescence”. In addition, in assay [3] (WI-38 cells), the “nH (Hill coefficient)” value stood at 1.5 ± 0.2.

Take `COc1ccc2cc([C@H](C)C(=O)O)ccc2c1` [naproxen, (S)-naproxen]: the “effect on current” value in assay [2] is “did not have an effect”. In addition, in assay [3], the “antagonist effect on the response induced by FFA or AITC” value is listed as “do not act as antagonists” and the “agonist effect on Fluo4 fluorescence” value is “fail to activate”.

For the compound `COc1ccc2c(c1)c(CC(=O)O)c(C)n2C(=O)c1ccc(Cl)cc1` [indomethacin], in assay [1], the “effect … in HEK293 cells” value was “little effect”. In addition, in assay [2], the “effect on current” value is recorded as “caused current increases”. In addition, in assay [3], the EC50 was determined as 470 ± 54 µM and the “agonist effect on Fluo4 fluorescence” value is “increased the Fluo4 fluorescence”. In addition, the “nH (Hill coefficient), fixed to make the fit” value in assay [3] (WI-38 cells, nH was fixed to 1.5) is 1.5 ^b.

As a reminder, the EC50 is the concentration that produces a half-maximal response. For orientation: IC50 means the concentration needed to halve the response being measured.
